Source: ChEMBL document CHEMBL3808393, “Discovery of Potent and Selective Agonists of δ Opioid Receptor by Revisiting the "Message-Address" Concept” (ACS Med Chem Lett, 2016)

Experiments:
[1] = target: T1, Delta-type opioid receptor (Homo sapiens, UniProt P41143); assay: Displacement of [3H]DPDPE from human DOR expressed in CHO cell membranes after 60 mins
Mu-type opioid receptor [2] = target: T2, Mu-type opioid receptor (Homo sapiens, UniProt P35372); assay: Displacement of [3H]DAMGO from human MOR expressed in CHO cell membranes after 60 mins
T2 sequence (P35372 whole entry): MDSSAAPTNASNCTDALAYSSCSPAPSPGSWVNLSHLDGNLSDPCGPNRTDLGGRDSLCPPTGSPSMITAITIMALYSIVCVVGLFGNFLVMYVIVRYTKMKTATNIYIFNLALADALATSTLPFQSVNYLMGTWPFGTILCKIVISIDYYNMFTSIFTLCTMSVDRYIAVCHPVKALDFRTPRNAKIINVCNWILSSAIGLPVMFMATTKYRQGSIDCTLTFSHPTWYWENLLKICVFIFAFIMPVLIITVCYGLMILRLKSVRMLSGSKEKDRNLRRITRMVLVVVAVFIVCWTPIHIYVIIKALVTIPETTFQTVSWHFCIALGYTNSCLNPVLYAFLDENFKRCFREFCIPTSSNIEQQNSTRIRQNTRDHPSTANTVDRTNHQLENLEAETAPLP

[3] = target: T3, Kappa-type opioid receptor (Homo sapiens, UniProt P41145); assay: Displacement of [3H]U69593 from human KOR expressed in CHO cell membranes after 60 mins
T3 sequence (P41145 whole entry): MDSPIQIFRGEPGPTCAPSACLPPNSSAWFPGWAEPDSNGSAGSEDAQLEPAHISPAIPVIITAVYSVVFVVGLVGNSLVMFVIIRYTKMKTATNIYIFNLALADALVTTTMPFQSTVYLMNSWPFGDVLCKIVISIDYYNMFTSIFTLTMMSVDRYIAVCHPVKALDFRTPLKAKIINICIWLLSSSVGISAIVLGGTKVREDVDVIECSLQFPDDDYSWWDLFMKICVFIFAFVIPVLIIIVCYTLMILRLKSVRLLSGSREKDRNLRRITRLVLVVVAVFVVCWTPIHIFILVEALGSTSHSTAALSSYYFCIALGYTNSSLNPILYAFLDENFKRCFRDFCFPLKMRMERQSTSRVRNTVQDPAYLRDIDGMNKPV

[4] = target: T1, Delta-type opioid receptor; assay: Agonist activity at human DOR expressed in CHO cell membranes after 60 mins by [35S]GTP-gamma-S binding assay
In short: (§1)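 Receptor activation by standard [35S]GTP-γ-S binding. Each compound was assayed three times and reported as mean ± SEM.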

[5] = target: T1, Delta-type opioid receptor; assay: Displacement of [3H]DPDPE from human DOR expressed in CHO cell membranes at 1 uM after 60 mins
In short: (§2)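 Competitive radioligand inhibition binding. […] DOR used [3H]DPDPE on membranes of CHO cells expressing human DOR. KOR used [3H]U69593 on CHO cells expressing human KOR. […] Each compound was run three times, mean ± SEM.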

[6] = target: T3, Kappa-type opioid receptor; assay: Agonist activity at human KOR expressed in CHO cell membranes after 60 mins by [35S]GTP-gamma-S binding assay; in short: as §1
Mu-type opioid receptor [7] = target: T2, Mu-type opioid receptor; assay: Displacement of [3H]DAMGO from human MOR expressed in CHO cell membranes at 1 uM after 60 mins
[8] = target: T3, Kappa-type opioid receptor; assay: Displacement of [3H]U69593 from human KOR expressed in CHO cell membranes at 1 uM after 60 mins; in short: as §2
Mu-type opioid receptor [9] = target: T2, Mu-type opioid receptor; assay: Agonist activity at human MOR expressed in CHO cell membranes after 60 mins by [35S]GTP-gamma-S binding assay
In short: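 [35S]GTP-γ-S binding read-out of G-protein activation. Each compound assayed three times, with values given as mean ± standard error of the mean.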

T1 sequence (P41143 whole entry): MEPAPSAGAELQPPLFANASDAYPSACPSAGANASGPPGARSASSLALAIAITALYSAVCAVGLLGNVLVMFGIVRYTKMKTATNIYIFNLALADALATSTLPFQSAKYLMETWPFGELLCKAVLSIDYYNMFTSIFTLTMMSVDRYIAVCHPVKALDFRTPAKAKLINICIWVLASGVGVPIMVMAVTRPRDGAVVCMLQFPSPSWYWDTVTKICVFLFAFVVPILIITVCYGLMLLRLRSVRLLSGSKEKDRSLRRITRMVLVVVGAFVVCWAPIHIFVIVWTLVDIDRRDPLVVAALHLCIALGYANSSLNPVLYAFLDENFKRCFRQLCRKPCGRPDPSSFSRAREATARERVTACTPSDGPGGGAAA

CN(C)C[C@H]1CCc2cc(-c3ccccc3Cl)ccc2[C@]1(O)c1cccc(O)c1 was tested, and the Ki [1] was 0.16 µM, the Ki (Mu-type opioid receptor [2]) was > 10 µM and the Ki [3] was > 10 µM. It also gave an EC50 [4] of 0.95 µM and an Emax [4] of 216%.

With COc1cccc([C@@]2(O)c3ccc(-c4ccc(C(F)(F)F)cc4)cc3CC[C@@H]2CN(C)C)c1 the Ki [1] was > 10 µM, the Ki (Mu-type opioid receptor [2]) was > 10 µM and the Ki [3] was > 10 µM.

In the case of COc1cccc([C@@]2(O)c3ccc(-c4ccc(Cl)c(Cl)c4)cc3CC[C@@H]2CN(C)C)c1, the Ki [1] is reported as > 10 µM, the Ki (Mu-type opioid receptor [2]) is reported as > 10 µM and the Ki [3] is reported as > 10 µM.

With COc1cccc([C@@]2(O)c3ccc(-c4ccc(Cl)cc4)cc3CC[C@@H]2CN(C)C)c1 the Ki [1] was > 10 µM, the Ki (Mu-type opioid receptor [2]) was > 10 µM and the Ki [3] was > 10 µM.

For CN(C)C[C@H]1CCc2cc(-c3ccc(Cl)c(Cl)c3)ccc2[C@]1(O)c1cccc(O)c1, the Ki [1] was > 10 µM, the Ki (Mu-type opioid receptor [2]) was > 10 µM and the Ki [3] was > 10 µM.

COc1cccc(-c2ccc3c(c2)CC[C@H](CN(C)C)[C@@]3(O)c2cccc(OC)c2)c1 was tested, and the Ki [1] was > 10 µM, the Ki (Mu-type opioid receptor [2]) was > 10 µM and the Ki [3] was > 10 µM.

With CN(C)C[C@H]1CCc2cc(-c3ccc(C(F)(F)F)cc3)ccc2[C@]1(O)c1cccc(O)c1 the Ki [1] was > 10 µM, the Ki (Mu-type opioid receptor [2]) was > 10 µM and the Ki [3] was > 10 µM.

With COc1cccc([C@@]2(O)c3ccc(-c4ccccc4OC)cc3CC[C@@H]2CN(C)C)c1 the Ki (Mu-type opioid receptor [2]) was > 10 µM, the Ki [3] was > 10 µM and the inhibition [5] was 37.9%.

For CN(C)C[C@H]1CCc2cc(-c3ccccc3)ccc2[C@]1(O)c1cccc(O)c1, the EC50 [6] was 0.58 µM, the Emax [6] was 187% and the inhibition (Mu-type opioid receptor [7]) was 20%. It also gave a Ki [3] of 0.14 µM and an inhibition [5] of 22%.

For CN(C)C[C@H]1CCc2cc(-c3ccccc3OC(F)(F)F)ccc2[C@]1(O)c1cccc(O)c1, the Ki [1] was 0.26 µM, the Ki (Mu-type opioid receptor [2]) was > 10 µM and the Ki [3] was > 10 µM. The EC50 [4] was 1 µM and the Emax [4] was 215%.

With COc1ccccc1-c1ccc2c(c1)CC[C@H](CN(C)C)[C@@]2(O)c1cccc(O)c1 the Ki [1] was 0.0047 µM, the Ki (Mu-type opioid receptor [2]) was > 10 µM and the inhibition [8] was 17.7%. For the same molecule, the EC50 [4] was 0.0093 µM and the Emax [4] was 230%.

In the case of COc1ccccc1-c1ccc2c(c1)CCC(CN(C)C)C2(O)c1cccc(O)c1 (single isomer, unassigned; (+)), the Ki [1] is reported as > 10 µM, the Ki (Mu-type opioid receptor [2]; cho) is reported as > 10 µM and the Ki ([3]; cho) is reported as > 10 µM.

For COc1ccc(-c2ccc3c(c2)CC[C@H](CN(C)C)[C@@]3(O)c2cccc(OC)c2)cc1, the Ki [1] was > 10 µM, the Ki (Mu-type opioid receptor [2]) was > 10 µM and the Ki [3] was > 10 µM.

With COc1cccc(-c2ccc3c(c2)CC[C@H](CN(C)C)[C@@]3(O)c2cccc(O)c2)c1 the Ki (Mu-type opioid receptor [2]) was > 10 µM, the inhibition [8] was 15% and the inhibition [5] was 43%.

For COc1ccc(-c2ccc3c(c2)CC[C@H](CN(C)C)[C@@]3(O)c2cccc(O)c2)cc1, the Ki (Mu-type opioid receptor [2]) was > 10 µM, the Ki [3] was > 10 µM and the inhibition [5] was 32%.

In the case of Cc1ccccc1-c1ccc2c(c1)CC[C@H](CN(C)C)[C@@]2(O)c1cccc(O)c1, the Ki [1] is reported as 0.14 µM, the Ki (Mu-type opioid receptor [2]) is reported as > 10 µM and the Ki [3] is reported as > 10 µM. The EC50 [4] was 0.49 µM and the Emax [4] was 199%.

In the case of COc1cccc([C@@]2(O)c3ccc(-c4ccccc4C)cc3CC[C@@H]2CN(C)C)c1, the Ki (Mu-type opioid receptor [2]) is reported as > 10 µM, the inhibition [8] is reported as 16.2% and the inhibition [5] is reported as 13%.

With COc1cccc([C@@]2(O)CCCC[C@@H]2CN(C)C)c1 (racemic) [(R,R)-TRAMADOL] the Ki [1] was > 10 µM, the inhibition (Mu-type opioid receptor [7]) was 9.6% and the Ki [3] was > 10 µM.

For COc1cccc([C@@]2(O)c3ccc(-c4ccccc4)cc3CC[C@@H]2CN(C)C)c1, the Ki [1] was > 10 µM, the Ki (Mu-type opioid receptor [2]) was > 10 µM and the inhibition [8] was 37%.

In the case of CN(C)C[C@H]1CCCC[C@]1(O)c1cccc(O)c1 (racemic) [O-DESMETHYL TRAMADOL], the Ki [1] is reported as > 10 µM, the Ki [3] is reported as > 10 µM and the Emax (Mu-type opioid receptor [9]) is reported as 220%.

CN(C)C[C@H]1CCc2cc(-c3ccccc3C(F)(F)F)ccc2[C@]1(O)c1cccc(O)c1 was tested, and the Ki [1] was 0.065 µM, the Ki (Mu-type opioid receptor [2]) was > 10 µM and the Ki [3] was > 10 µM. For the same molecule, the EC50 [4] was 0.9 µM and the Emax [4] was 217%.

COc1ccccc1-c1ccc2c(c1)CCC(CN(C)C)C2(O)c1cccc(O)c1 (single isomer, unassigned; (-)) [listing 1 of 2 here] was tested, and the Emax [4] was 205%.

For COc1ccccc1-c1ccc2c(c1)CCC(CN(C)C)C2(O)c1cccc(O)c1 (single isomer, unassigned; (-)) [listing 2 of 2 here], the Ki [1] was 0.0027 µM, the Ki (Mu-type opioid receptor [2]) was > 10 µM and the Ki [3] was > 10 µM. For the same molecule, the EC50 [4] was 0.0026 µM.

With CN(C)C[C@H]1CCc2cc(-c3ccccc3F)ccc2[C@]1(O)c1cccc(O)c1 the Ki [1] was 0.72 µM, the Ki (Mu-type opioid receptor [2]) was > 10 µM and the Ki [3] was > 10 µM. For the same molecule, the EC50 [4] was 1.6 µM and the Emax [4] was 172%.

In the case of CN(C)C[C@H]1CCc2cc(-c3ccc(Cl)cc3)ccc2[C@]1(O)c1cccc(O)c1, the Ki (Mu-type opioid receptor [2]) is reported as > 10 µM, the inhibition [8] is reported as 8.9% and the inhibition [5] is reported as 17%.
